Data published in ChEMBL document CHEMBL3297713, “Discovery, optimization, and biological evaluation of 5-(2-(trifluoromethyl)phenyl)indazoles as a novel class of transient receptor potential A1 (TRPA1) antagonists” (J Med Chem, 2014).

Key:
[1] = molecular target: T1, Transient receptor potential cation channel subfamily A member 1 (Homo sapiens, UniProt O75762); assay: Antagonist activity at TRPA1 (unknown origin)
Procedure, shortened: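 TRPA1 expressed in CHO-TREX cells, induced with tetracycline (0.5 µg/mL for human, 1 µg/mL for mouse or rat). Cells loaded with Fluo4-AM for 90 min at room temperature, then washed. Antagonist added 10 min before an EC80 agonist in HBSS/20 mM HEPES, 2.5 mM probenecid, 0.1% BSA. Calcium flux read by FLIPR. IC50 taken from sigmoidal curves of triplicate means.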

[2] = molecular target: T1, Transient receptor potential cation channel subfamily A member 1; assay: Antagonist activity at human TRPA1 expressed in CHO-TREX cells assessed as inhibition of cinnamaldehyde-induced calcium flux incubated 10 mins prior to cinnamaldehyde addition by FLIPR assay relative to control; format: cell-based
Procedure, shortened: (§1)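 TRPA1-expressing CHO-TREX cells, channel expression induced with tetracycline (0.5 µg/mL human, 1 µg/mL mouse or rat). Cells loaded with Fluo4-AM for 90 min at room temperature, washed, then test agent added in HBSS/20 mM HEPES/2.5 mM probenecid/0.1% BSA. Agonist added 10 min later at EC80: human cinnamaldehyde 30 µM, AITC 2.5 µM, dibenzoxazepine-carboxamide 5 nM; rat and mouse cinnamaldehyde 40 µM. FLIPR calcium flux; mean of triplicates fitted to sigmoidal dose-response curves.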

[3] = molecular target: Transient receptor potential cation channel subfamily A member 1 (Rattus norvegicus) (UniProt Q6RI86); assay: (§2) Antagonist activity at rat TRPA1 expressed in CHO-TREX cells assessed as inhibition of cinnamaldehyde-induced calcium flux incubated 10 mins prior to cinnamaldehyde addition by FLIPR assay relative to control; format: cell-based; parameters: concentration or dose not given beside the values; procedure, shortened: as §1
[4] = molecular target: Transient receptor potential cation channel subfamily A member 1 (Rattus norvegicus, UniProt Q6RI86); assay: as §2; format: cell-based; procedure, shortened: as §1
[5] = molecular target: Transient receptor potential cation channel subfamily A member 1 (Mus musculus) (UniProt Q8BLA8); assay: (§3) Antagonist activity at mouse TRPA1 expressed in CHO-TREX cells assessed as inhibition of cinnamaldehyde-induced calcium flux incubated 10 mins prior to cinnamaldehyde addition by FLIPR assay relative to control; format: cell-based; parameters: concentration or dose not given beside the values; procedure, shortened: as §1
[6] = molecular target: Transient receptor potential cation channel subfamily A member 1 (Mus musculus, UniProt Q8BLA8); assay: as §3; format: cell-based; procedure, shortened: as §1
[7] = molecular target: Transient receptor potential cation channel subfamily V member 1 (Homo sapiens, UniProt Q8NER1); assay: Antagonist activity at human TRPV1 expressed in CHOK1 cells assessed as inhibition of capsaicin-induced calcium flux incubated 10 mins prior to capsaicin addition by FLIPR assay relative to control; format: cell-based, CHO-K1
[8] = molecular target: T2, Transient receptor potential cation channel subfamily V member 3 (Homo sapiens) (UniProt Q8NET8); assay: (§4) Antagonist activity at human TRPV3 expressed in CHOK1 cells assessed as inhibition of 2-APB-induced calcium flux incubated 10 mins prior to 2-APB addition by FLIPR assay relative to control; format: cell-based; parameters: concentration or dose not given beside the values; settings: CHO-K1
T2 sequence (whole entry): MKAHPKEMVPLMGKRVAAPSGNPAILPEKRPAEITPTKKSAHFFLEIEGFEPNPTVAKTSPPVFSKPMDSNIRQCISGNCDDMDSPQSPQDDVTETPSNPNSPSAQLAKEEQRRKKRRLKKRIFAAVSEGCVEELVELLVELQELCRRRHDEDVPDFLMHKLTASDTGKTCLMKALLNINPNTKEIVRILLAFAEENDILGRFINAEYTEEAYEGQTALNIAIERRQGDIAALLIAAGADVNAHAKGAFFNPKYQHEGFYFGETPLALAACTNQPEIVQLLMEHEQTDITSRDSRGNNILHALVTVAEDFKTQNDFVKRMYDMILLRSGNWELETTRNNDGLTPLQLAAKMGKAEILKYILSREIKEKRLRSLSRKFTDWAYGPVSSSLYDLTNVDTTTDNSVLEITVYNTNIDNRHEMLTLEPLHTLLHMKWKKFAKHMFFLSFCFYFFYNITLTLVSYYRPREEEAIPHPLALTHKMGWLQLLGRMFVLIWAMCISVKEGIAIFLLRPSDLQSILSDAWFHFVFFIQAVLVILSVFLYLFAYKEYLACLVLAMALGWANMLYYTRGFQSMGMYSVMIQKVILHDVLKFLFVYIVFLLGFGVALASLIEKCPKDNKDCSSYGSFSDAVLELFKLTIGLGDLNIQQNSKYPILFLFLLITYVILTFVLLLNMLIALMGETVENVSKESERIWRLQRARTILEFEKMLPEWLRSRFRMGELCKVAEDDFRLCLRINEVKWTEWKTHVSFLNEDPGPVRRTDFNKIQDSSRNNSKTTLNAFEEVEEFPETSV

[9] = molecular target: T3, Transient receptor potential cation channel subfamily V member 3 (Homo sapiens, UniProt Q8NET8); assay: as §4; format: cell-based, CHO-K1
T3 sequence (Q8NET8 whole entry): T2 sequence (whole entry)

[10] = molecular target: Transient receptor potential cation channel subfamily M member 8 (Homo sapiens, UniProt Q7Z2W7); assay: Antagonist activity at human TRPM8 expressed in CHOK1 cells assessed as inhibition of menthol-induced calcium flux incubated 10 mins prior to menthol addition by FLIPR assay relative to control; format: cell-based, CHO-K1
[11] = tested on: CHO-K1; assay: Selectivity ratio of IC50 for human TRPV1 expressed in CHOK1 cells to IC50 for human TRPA1 expressed in CHO-TREX cells; format: cell-based
Procedure, shortened: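 Stable hTRPV1 CHO-K1 and tetracycline-induced (0.5 µg/mL) hTRPA1 CHO-TREX cells were loaded with Fluo4-AM for 90 min at room temperature and read on FLIPR. Antagonist preincubation was 10 min before EC80 agonist: capsaicin 40 nM (TRPV1); cinnamaldehyde 30 µM, AITC 2.5 µM or dibenzoxazepine carboxamide 5 nM (TRPA1). Buffer contained probenecid and BSA. IC50s were fitted from triplicate means of max−min calcium signal.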

[12] = tested on: CHO-K1; assay: Selectivity ratio of IC50 for human TRPV3 expressed in CHOK1 cells to IC50 for human TRPA1 expressed in CHO-TREX cells; format: cell-based
Procedure, shortened: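 Calcium influx was measured by FLIPR in Fluo4-AM-loaded cells: hTRPV3 CHO-K1 challenged with 40 µM 2-APB, and hTRPA1 CHO-TREX (0.5 µg/mL tetracycline) challenged with 30 µM cinnamaldehyde, 2.5 µM AITC or 5 nM dibenzoxazepine carboxamide, all at EC80. Compounds were added 10 min ahead of agonist in HEPES-buffered HBSS with probenecid. Sigmoidal curves were fitted to triplicate means.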

[13] = tested on: CHO-K1; assay: Selectivity ratio of IC50 for human TRPM8 expressed in CHOK1 cells to IC50 for human TRPA1 expressed in CHO-TREX cells; format: cell-based
Procedure, shortened: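 FLIPR calcium-flux antagonist assays with Fluo4-AM loading (90 min, room temperature) in HBSS/20 mM HEPES/2.5 mM probenecid/0.1% BSA. Compound added 10 min before agonist at EC80: 40 µM menthol for CHO-K1 hTRPM8; for tetracycline-induced (0.5 µg/mL) CHO-TREX hTRPA1, 30 µM cinnamaldehyde, 2.5 µM AITC or 5 nM dibenzoxazepine carboxamide. Response is maximum minus minimum. IC50s come from sigmoidal fits of triplicate means.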

[14] = Clearance in Wistar rat at 1 mg/kg, iv; format: ADME, organism-based; parameters: dose 1 mg/kg, route intravenous; settings: in vivo
Procedure, shortened: (§5)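 Wistar rats given 1 mg/kg i.v. as a solution in 75% PEG200/25% D5W.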

[15] = Volume of distribution at steady state in Wistar rat at 1 mg/kg, iv; format: ADME, organism-based; parameters: dose 1 mg/kg, route intravenous; settings: in vivo, read-out: Vdss; procedure, shortened: as §5
[16] = Half life in Wistar rat at 1 mg/kg, iv; format: ADME, organism-based; parameters: dose 1 mg/kg, route intravenous; settings: in vivo; procedure, shortened: as §5
[17] = AUC in Wistar rat at 10 mg/kg, po; format: ADME, organism-based; parameters: dose 10 mg/kg, route oral; settings: plasma
Procedure, shortened: (§6)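 Male Wistar rats dosed orally at 10 mg/kg as a suspension in 0.5% methylcellulose/0.5% Tween80.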

[18] = Cmax in Wistar rat at 10 mg/kg, po; format: ADME, organism-based; parameters: dose 10 mg/kg, route oral; settings: in vivo; procedure, shortened: as §6
[19] = Tmax in Wistar rat at 10 mg/kg, po; format: ADME, organism-based; parameters: dose 10 mg/kg, route oral; settings: in vivo; procedure, shortened: as §6
[20] = Oral bioavailability in Wistar rat at 10 mg/kg; format: ADME, organism-based; settings: in vivo; procedure, shortened: as §6

T1 sequence (O75762 whole entry): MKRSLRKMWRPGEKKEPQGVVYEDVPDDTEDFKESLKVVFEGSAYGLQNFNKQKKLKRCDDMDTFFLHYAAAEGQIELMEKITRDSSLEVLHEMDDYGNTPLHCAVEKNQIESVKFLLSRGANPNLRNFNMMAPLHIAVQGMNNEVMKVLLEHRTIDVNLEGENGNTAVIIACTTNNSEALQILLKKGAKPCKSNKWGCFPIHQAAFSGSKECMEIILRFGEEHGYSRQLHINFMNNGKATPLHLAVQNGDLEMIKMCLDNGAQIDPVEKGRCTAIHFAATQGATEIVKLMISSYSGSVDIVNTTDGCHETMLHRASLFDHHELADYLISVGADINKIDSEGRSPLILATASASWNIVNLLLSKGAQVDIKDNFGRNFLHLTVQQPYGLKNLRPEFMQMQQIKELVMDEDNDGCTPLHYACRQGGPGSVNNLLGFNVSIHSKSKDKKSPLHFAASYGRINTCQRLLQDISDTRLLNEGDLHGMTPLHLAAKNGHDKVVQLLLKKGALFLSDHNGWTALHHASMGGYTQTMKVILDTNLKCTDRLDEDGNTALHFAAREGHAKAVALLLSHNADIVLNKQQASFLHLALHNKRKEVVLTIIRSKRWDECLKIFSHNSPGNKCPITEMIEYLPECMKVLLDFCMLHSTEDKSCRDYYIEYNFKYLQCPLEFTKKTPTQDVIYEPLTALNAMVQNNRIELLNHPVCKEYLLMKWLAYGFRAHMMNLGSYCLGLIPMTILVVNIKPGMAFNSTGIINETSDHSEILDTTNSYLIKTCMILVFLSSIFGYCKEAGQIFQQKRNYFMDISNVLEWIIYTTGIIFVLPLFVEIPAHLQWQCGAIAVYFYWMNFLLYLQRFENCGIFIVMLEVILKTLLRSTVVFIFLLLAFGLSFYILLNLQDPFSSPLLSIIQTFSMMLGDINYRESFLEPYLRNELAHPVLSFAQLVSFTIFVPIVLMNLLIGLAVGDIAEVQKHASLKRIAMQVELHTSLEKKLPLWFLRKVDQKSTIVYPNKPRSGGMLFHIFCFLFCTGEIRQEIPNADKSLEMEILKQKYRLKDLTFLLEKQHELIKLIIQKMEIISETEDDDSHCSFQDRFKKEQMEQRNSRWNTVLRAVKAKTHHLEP
Sequence of Transient receptor potential cation channel subfamily V member 1 (Q8NER1 whole entry): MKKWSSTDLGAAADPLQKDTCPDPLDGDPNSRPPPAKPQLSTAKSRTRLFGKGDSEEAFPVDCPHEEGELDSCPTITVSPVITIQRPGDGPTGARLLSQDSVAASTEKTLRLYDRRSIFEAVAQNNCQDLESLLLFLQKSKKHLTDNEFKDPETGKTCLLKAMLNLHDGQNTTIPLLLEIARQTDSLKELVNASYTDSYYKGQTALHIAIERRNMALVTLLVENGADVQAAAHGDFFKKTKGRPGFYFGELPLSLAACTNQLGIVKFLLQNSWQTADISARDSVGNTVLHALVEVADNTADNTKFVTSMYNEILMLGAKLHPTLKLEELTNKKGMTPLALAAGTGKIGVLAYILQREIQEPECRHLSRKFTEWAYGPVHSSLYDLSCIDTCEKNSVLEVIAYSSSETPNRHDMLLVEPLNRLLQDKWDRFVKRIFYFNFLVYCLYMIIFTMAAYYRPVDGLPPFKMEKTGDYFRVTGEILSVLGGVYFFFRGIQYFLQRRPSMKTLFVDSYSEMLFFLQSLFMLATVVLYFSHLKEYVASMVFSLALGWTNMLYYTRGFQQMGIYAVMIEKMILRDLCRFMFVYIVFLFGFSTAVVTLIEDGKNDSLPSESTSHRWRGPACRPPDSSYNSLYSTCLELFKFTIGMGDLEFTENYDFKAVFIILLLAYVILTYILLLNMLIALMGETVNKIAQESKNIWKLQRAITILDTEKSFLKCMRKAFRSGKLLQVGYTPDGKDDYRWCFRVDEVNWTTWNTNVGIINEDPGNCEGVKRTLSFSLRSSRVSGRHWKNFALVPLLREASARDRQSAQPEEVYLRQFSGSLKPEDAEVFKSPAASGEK
Sequence of Transient receptor potential cation channel subfamily A member 1 (Mus musculus, UniProt Q8BLA8) (Q8BLA8 whole entry): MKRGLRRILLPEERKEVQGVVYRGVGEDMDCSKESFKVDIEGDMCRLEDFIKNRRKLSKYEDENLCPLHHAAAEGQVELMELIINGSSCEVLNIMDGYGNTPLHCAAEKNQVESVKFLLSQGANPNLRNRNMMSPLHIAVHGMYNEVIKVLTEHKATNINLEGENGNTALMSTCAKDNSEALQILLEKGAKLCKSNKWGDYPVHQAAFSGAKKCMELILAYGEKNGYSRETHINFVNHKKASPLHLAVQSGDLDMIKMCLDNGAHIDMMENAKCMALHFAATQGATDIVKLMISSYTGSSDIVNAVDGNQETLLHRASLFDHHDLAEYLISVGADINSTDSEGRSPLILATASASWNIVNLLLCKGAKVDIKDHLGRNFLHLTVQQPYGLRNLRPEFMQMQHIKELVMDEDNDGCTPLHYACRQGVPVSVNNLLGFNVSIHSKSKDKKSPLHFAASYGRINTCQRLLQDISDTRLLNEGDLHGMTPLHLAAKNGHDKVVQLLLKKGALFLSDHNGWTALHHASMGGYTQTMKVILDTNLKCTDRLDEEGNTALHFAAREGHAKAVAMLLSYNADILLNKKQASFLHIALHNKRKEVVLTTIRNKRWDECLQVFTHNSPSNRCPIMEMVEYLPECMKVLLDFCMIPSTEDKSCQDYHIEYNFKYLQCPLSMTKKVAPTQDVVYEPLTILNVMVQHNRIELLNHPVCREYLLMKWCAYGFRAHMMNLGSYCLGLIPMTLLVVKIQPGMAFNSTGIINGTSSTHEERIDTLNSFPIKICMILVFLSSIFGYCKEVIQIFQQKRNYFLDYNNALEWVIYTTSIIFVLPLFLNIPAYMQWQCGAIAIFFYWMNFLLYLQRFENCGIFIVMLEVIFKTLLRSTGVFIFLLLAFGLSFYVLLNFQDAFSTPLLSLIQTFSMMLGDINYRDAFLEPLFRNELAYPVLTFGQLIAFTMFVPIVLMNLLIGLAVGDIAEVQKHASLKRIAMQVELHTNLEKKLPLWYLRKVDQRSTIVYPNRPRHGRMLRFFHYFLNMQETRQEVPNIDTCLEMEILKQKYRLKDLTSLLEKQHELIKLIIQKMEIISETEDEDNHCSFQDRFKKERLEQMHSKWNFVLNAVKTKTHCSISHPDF
Sequence of Transient receptor potential cation channel subfamily A member 1 (Mus musculus) (Q8BLA8 whole entry): as above
Sequence of Transient receptor potential cation channel subfamily A member 1 (Rattus norvegicus, UniProt Q6RI86) (Q6RI86 whole entry): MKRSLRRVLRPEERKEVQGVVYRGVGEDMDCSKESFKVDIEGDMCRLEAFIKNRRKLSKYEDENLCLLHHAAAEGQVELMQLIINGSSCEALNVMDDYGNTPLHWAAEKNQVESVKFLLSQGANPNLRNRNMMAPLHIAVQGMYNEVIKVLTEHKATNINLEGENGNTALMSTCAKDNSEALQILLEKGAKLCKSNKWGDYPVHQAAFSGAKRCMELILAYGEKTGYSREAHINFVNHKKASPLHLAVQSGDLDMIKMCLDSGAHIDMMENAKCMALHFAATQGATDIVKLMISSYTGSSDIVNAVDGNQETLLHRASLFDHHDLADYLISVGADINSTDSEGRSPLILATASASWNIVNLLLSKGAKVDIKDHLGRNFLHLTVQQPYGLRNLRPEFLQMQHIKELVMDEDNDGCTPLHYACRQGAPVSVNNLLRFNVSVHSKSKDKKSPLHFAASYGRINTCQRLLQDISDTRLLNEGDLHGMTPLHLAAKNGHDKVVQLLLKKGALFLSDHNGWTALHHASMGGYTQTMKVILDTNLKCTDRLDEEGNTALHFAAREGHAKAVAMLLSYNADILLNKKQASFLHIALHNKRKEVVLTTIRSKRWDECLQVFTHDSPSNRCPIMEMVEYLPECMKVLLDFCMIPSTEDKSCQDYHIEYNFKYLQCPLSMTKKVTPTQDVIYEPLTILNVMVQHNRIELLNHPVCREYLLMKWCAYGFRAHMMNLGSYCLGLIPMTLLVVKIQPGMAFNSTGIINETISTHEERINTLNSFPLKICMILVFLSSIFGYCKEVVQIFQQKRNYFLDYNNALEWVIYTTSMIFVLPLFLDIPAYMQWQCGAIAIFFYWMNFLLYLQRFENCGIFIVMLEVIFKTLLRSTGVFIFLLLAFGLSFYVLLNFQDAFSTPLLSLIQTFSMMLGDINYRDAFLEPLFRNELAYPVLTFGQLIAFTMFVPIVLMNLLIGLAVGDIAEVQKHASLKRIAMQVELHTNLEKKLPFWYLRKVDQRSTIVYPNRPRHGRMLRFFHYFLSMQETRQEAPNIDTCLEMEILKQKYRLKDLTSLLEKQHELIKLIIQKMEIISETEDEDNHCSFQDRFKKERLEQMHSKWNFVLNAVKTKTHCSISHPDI
Sequence of Transient receptor potential cation channel subfamily A member 1 (Rattus norvegicus) (Q6RI86 whole entry): as above

## CC(C)c1ccc(NC(=O)Cn2cnc3c2c(=O)n(C)c(=O)n3C)cc1
[1]
  IC50: 2300 nM

## COc1cc2[nH]ncc2cc1-c1ccccc1C(F)(F)F
[2]
  IC50: 26 nM
  inhibition: 98%
[3]
  inhibition: 99%
[4]
  IC50: 99 nM
[5]
  inhibition: 100%
[6]
  IC50: 161 nM
[7]
  IC50: > 30000 nM
[7]; CHO-K1
  inhibition: 35%
[8]
  inhibition: 35%
[9]
  IC50: > 30000 nM
[10]
  IC50: 10900 nM
[10]; CHO-K1
  inhibition: 100%
[11]
  Ratio IC50: > 100
[12]
  Ratio IC50: > 100
[13]
  Ratio IC50: > 100
[14]
  clearance: 35.5 mL/min/kg
[15]
  Vd: 3.6 L/kg
[16]
  half-life: 6.6 h
[17]
  AUC: 8.2 µM·h
[18]
  Cmax: 2000 nM
[19]
  Tmax: 0.8 h
[20]
  bioavailability: 50%
